# Hits are enriched below; roughly 4.6% of the tested compounds scored in any of these assays.
# CHO parental Ca = counter-screen: ATP calcium response change in parental CHO cells; parental CHO-K1, ATP-induced calcium, Fluo-8 fluorescence; inhibition, % at 5.6 µM; 330,000 tested, 0.63% active; AID 463079;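 active = inhibition above that plate's mean sample inhibition plus 3 SD, cut at about 26% in these data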
#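 Material – parental CHO cells · Reagent – ATP stimulus · Compound – single nominal dose of 5.6 µM per compound · Detection – Fluo-8 fluorescence · Read-out basis – percent inhibition of calcium signal · Controls – ATP-challenged DMSO wells low, unchallenged DMSO wells high · Repeats – no replicates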
# TAAR1 antagonist = human TAAR1 antagonism; Q96RJ0; CHO RD-HGA16 TAAR1, Fluo-8 calcium fluorescence, antagonist; inhibition, % at 3 µM; 360,000 tested, 1.5% active;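 active = inhibition above a per-plate cutoff, the mean inhibition of test compounds on that plate plus 3 SD, cut at about 49% in these data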
# Target sequence (Q96RJ0 whole entry, looked up): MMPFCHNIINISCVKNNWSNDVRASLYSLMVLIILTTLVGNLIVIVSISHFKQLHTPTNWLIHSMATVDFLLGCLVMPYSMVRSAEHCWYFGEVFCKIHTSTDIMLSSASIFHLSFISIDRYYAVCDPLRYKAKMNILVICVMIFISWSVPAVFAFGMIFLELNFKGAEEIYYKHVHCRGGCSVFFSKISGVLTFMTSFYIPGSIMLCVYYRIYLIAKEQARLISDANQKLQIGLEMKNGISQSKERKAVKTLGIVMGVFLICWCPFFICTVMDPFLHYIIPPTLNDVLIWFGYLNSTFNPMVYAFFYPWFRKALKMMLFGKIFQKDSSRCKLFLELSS
#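 Material: CHO RD-HGA16 cells bearing hTAAR1; compound dosing: one-point dosing, 3 µM nominal final; schedule: dye loading 75 min at 37 °C, then 30 min room temperature; measured by: calcium fluorescence with Fluo-8; control set: vehicle and agonist controls; replication: n of 1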
# OX1R antag-1 = blocks the human orexin 1 receptor. 330,000 tested, 1.8% active. OX1R-expressing cells, FRET antagonist read-out. inhibition, % at 6.6 µM. O43613; in the data active = inhibition mostly above about 38%, no sharp cut-off; inactive = mostly below about 40%
# TAAR1 ag = human TAAR1 agonism | CHO RD-HGA16 TAAR1, Fluo-8 calcium fluorescence; vehicle wells 0%, saturating PEA agonist 100% | activation, % at 3 µM | 360,000 tested, 0.99% active | AID 624467;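 active = activation above the mean activation of all test compounds in the run plus 3 SD, cut at about 38% in these data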
#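 System: CHO-derived RD-HGA16 cells with stable Gα16 and human TAAR1 / Times: 17-24 h plating, Fluo-8 75 min 37 °C, 30 min RT / Technique: calcium-sensitive Fluo-8 signal, excitation 470-495, emission 515-575 nm / Measure: % activation relative to PEA EC100 response / Benchmarks: DMSO and PEA EC100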
# OX1R antag-2 = antagonists of human orexin 1 receptor. 330,000 tested, 0.43% active. CHO/OX1R cells, Fluo-8 calcium fluorescence, orexin A. inhibition, % at 5 µM;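 active = inhibition above its plate's threshold, mean inhibition of all tested compounds on the plate plus 3 SD, cut at about 37% in these data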
# GPR7 antagonist = blocks human GPR7 receptor signaling; P48145; GPR7-expressing cells, fluorescence antagonist assay; inhibition, % at 4.4 µM; 290,000 tested, 1.1% active; AID 1861; in the data active = inhibition above about 16%, passing the limit was not always enough;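 note: cells stimulated with the agonist NPW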
# Target sequence (P48145 whole entry, looked up): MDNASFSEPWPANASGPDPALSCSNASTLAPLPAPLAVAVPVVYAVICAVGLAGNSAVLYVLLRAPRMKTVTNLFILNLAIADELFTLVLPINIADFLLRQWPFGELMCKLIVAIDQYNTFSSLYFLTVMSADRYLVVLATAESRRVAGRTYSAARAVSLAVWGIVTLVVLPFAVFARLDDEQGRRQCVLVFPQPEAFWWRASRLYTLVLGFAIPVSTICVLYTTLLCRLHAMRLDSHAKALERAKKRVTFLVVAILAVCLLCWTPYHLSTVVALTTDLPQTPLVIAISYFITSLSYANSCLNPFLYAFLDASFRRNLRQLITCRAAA
# GPR7 antag cf = human GPR7 antagonism, confirmation assay; GPR7-expressing cells, calcium fluorescence antagonist mode; 2,400 tested, 52% active; inhibition, % at 4.4 µM; AID 1952; shares compounds with GPR7 antagonist; in the data active = inhibition above about 24%;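 note: stimulated with the GPR7 agonist NPW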
# MCHR1 antagonist = antagonizes human MCHR1, a GPR7 antagonist counter-screen | shares compounds with GPR7 antagonist | MCHR1-expressing cells, fluorescence antagonist assay | inhibition, % at 4.4 µM | 2,400 tested, 62% active | AID 2148; in the data active = inhibition above about 22%
# A number is an active result; . = inactive; / = no result given.
SMILES,CHO parental Ca,TAAR1 antagonist,OX1R antag-1,TAAR1 ag,OX1R antag-2,GPR7 antagonist,GPR7 antag cf,MCHR1 antagonist
CCN(C(=O)COC(=O)Cn1cnc2c1c(=O)n(C)c(=O)n2C)C1CCS(=O)(=O)C1 (stereo not drawn),.,.,.,.,.,28.7,.,.
Fc1cccc2sc(Nc3nc4cc5c(cc4s3)OCCO5)nc12,.,.,.,.,.,.,/,/
O=C(O)COn1c(-c2ccccc2)nc2ccc([N+](=O)[O-])cc21,.,.,.,.,.,30.9,.,.
Cc1cc(Cl)ccc1OCC(=O)N1CCN(c2ncccn2)CC1,.,.,.,.,.,24,.,.
CCN(CC)CCNc1ccc(C)c2sc3ccc(O)cc3c(=O)c12,/,.,/,.,/,/,/,/
COc1ccc2c(c1OC)C(=O)N(c1ccc(C)cc1)C2,.,.,.,.,.,23.4,.,.
Cc1cccc(N(CC(=O)NC2CCCCC2)C(=O)CCCC(=O)Nc2ccccn2)c1C,.,.,.,.,.,29,.,.
O=C1CCCCCN1Sc1ccccc1,.,.,.,.,.,26,32,88
O=C1c2ccccc2NC(c2cccnc2)N1c1ccccc1F (stereo not drawn),.,.,.,.,.,.,/,/
c1ccc(CCNc2ccnc3cc4ccccc4cc23)cc1,/,.,/,.,/,37,45,75
CCCC(CCC)C(=O)Nc1ccc2c(c1)N(C(=O)CN1CCN(C)CC1)c1ccccc1CC2,.,.,.,.,.,58.5,38.7,21.9
COc1cccc(NC(=O)c2nnn(CC(=O)Nc3cc(C)cc(C)c3)c2N)c1,.,.,.,.,.,.,/,/
Cc1ccc(CN(c2ccc(C(=O)N3CCc4ccccc4C3)cc2)S(C)(=O)=O)cc1,.,.,.,.,.,33,32,47
CCCC[N+](CC#CCO)(CC#Cc1ccccc1)CCCC,.,.,.,.,.,25.2,25.4,25.8
CCCCC(O)(CCCC)C(=O)NN(C(=O)OC)c1ccc(C)cc1,.,.,.,.,.,23,.,.
O=C(c1cc(F)ccc1F)C1CCCN(Cc2cccn2-c2ccccn2)C1 (stereo not drawn),.,.,.,.,.,37,.,24
COc1cc(SC)ccc1C(=O)Nc1ccncc1,.,.,.,.,.,.,/,/
N#CC(c1ccc(Cl)cc1)c1ccc2c(C(F)(F)F)cc(C(F)(F)F)nc2n1 (stereo not drawn),.,.,.,.,.,33,59,50
CS(=O)(=O)N(CC(=O)N1CCN(Cc2ccc3c(c2)OCO3)CC1)Cc1ccc(Cl)cc1,.,.,.,.,.,24.8,38.4,55.9
CSc1ccc(CN(C)C(=O)C(c2ccccc2)c2ccccc2)cc1,.,.,.,.,.,.,/,/
CC(C)n1c(O)c(N=NC(=O)CNC(=O)Cc2ccc(Cl)cc2)c2ccccc21,.,.,.,.,.,.,/,/
CCCCN1C(=O)C(NC(C)=O)c2ccccc21 (stereo not drawn),.,.,.,.,.,26.0,.,.
COC(=O)c1cn(CC(=O)Nc2ccccc2C)c2ccccc12,.,.,.,.,.,.,/,/
O=C(COc1cccc(C(F)(F)F)c1)NCC(c1cccs1)N1CCOCC1 (stereo not drawn),.,.,.,.,.,/,/,/
O=C(CSc1cccc(C(F)(F)F)c1)N1CCN(S(=O)(=O)c2ccccc2)CC1,.,.,.,.,.,34.0,.,.
SMILES,CHO parental Ca,TAAR1 antagonist,OX1R antag-1,TAAR1 ag,OX1R antag-2,GPR7 antagonist,GPR7 antag cf,MCHR1 antagonist
O=C(CNC(=O)c1ccco1)NCC(c1ccco1)N1CCCCC1 (stereo not drawn),.,.,.,.,.,/,/,/
O=C(NCc1ccco1)c1cc(-c2ccccc2)nc2ccccc12,.,.,.,.,.,.,/,/
CC(C1SC(=S)NC1=O)C1SC(=S)NC1=O (stereo not drawn),/,.,/,.,/,/,/,/
CN(C)CCCN(C(=O)c1ccc(S(=O)(=O)N(C)C2CCCCC2)cc1)c1nc2ccc(Br)cc2s1,.,.,.,.,.,22,50,55
OCCN1CCN(CC(O)COc2ccc(C34CC5CC(CC(C5)C3)C4)cc2)CC1 (stereo not drawn),.,.,.,.,.,40.2,34.6,51.0
CCOC(=O)C1(CC2CCCCO2)CCN(C2CCSCC2)CC1 (stereo not drawn),.,.,.,.,.,25.1,37.2,22.7
O=C(Nc1ccccc1)C(=O)c1c[nH]c2ccccc12,.,.,.,.,.,.,/,/
COc1ccc(S(=O)(=O)N2CCN=C2SCc2cccc(F)c2)cc1,.,.,.,.,.,26.9,27.2,46.0
COc1ccc(CCCC(=O)N/N=C/c2ccccc2OC)cc1,.,.,.,.,.,.,/,/
COC(=O)c1sc(N)c(C(=O)OC)c1COC(=O)c1c(C)noc1C,.,.,.,.,.,23,.,.
O=C(Nc1ccc(Cl)cc1)C1CC(=O)n2c(nc3ccccc32)N1 (stereo not drawn),.,/,.,/,.,23,.,.
CCOC(=O)CSc1nc(-c2ccccc2)nc2ccc(F)cc12,.,.,.,.,.,.,/,/
COC(=O)[C@H](CCSC)NC(=O)NC1CC1,.,.,.,.,.,.,/,/
COc1ccc(N2CCN(C(=O)C(Cc3ccccc3)NC(=O)c3ccccc3)CC2)cc1 (stereo not drawn),/,.,/,.,/,/,/,/
Nc1nc2n(n1)C(c1cccc(Br)c1)CC(c1ccc(F)cc1)N2 (stereo not drawn),.,.,.,.,.,35,.,.
COc1ccc(NC2CC(=O)N(C(C)C)C2=O)cc1 (stereo not drawn),.,.,.,.,.,24,.,.
CC1CCN(S(=O)(=O)c2c[nH]c(=O)[nH]c2=O)CC1,.,.,.,.,.,/,/,/
COc1cc(OC)cc(-c2c(C#Cc3ccsc3)c3cc(-c4ccc(OC)nc4)ccc3n2C)c1,.,.,.,.,.,/,/,/
O=C(CN1C(=O)C2C3CC(C(Br)C3Br)C2C1=O)N1CCN(Cc2ccccc2)CC1 (stereo not drawn),.,.,.,.,.,29.4,40.8,.
C[C@H]1CN([C@@H](C)CO)C(=O)CCCn2nncc2CO[C@@H]1CN(C)Cc1cccc2c1OCCCO2,/,.,/,.,/,/,/,/
COc1ccc(CNC(=O)CC[C@H]2O[C@@H](n3ccc(=O)[nH]c3=O)[C@H](O)[C@@H]2O)cc1,/,.,/,.,/,/,/,/
C/C(=N\NC(=O)Cc1ccc([N+](=O)[O-])cc1)c1cccnc1,/,.,/,.,/,22.7,.,.
CC[C@H](C)[C@@H](C(=O)NCCCCCCCCCCC(=O)N1CCN(C(=O)OC(C)(C)C)CC1)n1cc(CCCCN=C(NC(=O)OC(C)(C)C)NC(=O)OC(C)(C)C)nn1,.,/,.,/,.,/,/,/

# High-throughput results deposited in PubChem by The Scripps Research Institute Molecular Screening Center.
